Reference: ChEMBL document CHEMBL1150693, “Structures of new dammarane-type Triterpene Saponins from the flower buds of Panax notoginseng and hepatoprotective effects of principal Ginseng Saponins” (2003)

Assays:
Format in all cases: functional
Settings in all cases: route intraperitoneal
[1] = tested on: Mus musculus; assay: Hepatoprotective activity against D-galactosamine/LPS-induced liver injury in ddY mouse assessed as inhibition of serum aspartate transaminase level at 100 mg/kg, ip administered 1 hr before D-galactosamine/LPS challenge by Reitman-Frankel method
Summary of the method: (§1)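 Male ddY mice (about 25-27 g) fasted 20 h; liver injury induced by i.p. D-GalN (350 mg/kg) plus LPS (10 µg/kg, Salmonella enteritidis) in saline. Test sample given i.p. 1 h before challenge. Blood taken from infraorbital venous plexus 10 h after D-GalN/LPS; sALT and sAST measured by Reitman-Frankel method (Karmen units). Mean ± SEM; one-way ANOVA with Dunnett's test.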

[2] = tested on: Mus musculus; assay: Hepatoprotective activity against D-galactosamine/LPS-induced liver injury in ddY mouse assessed as inhibition of serum alanine transaminase level at 100 mg/kg, ip administered 1 hr before D-galactosamine/LPS challenge by Reitman-Frankel method; summary of the method: as §1
[3] = tested on: Mus musculus; assay: Hepatoprotective activity against D-galactosamine/LPS-induced liver injury in ddY mouse assessed as inhibition of serum aspartate transaminase level at 50 mg/kg, ip administered 1 hr before D-galactosamine/LPS challenge by Reitman-Frankel method; summary of the method: as §1
[4] = tested on: Mus musculus; assay: Hepatoprotective activity against D-galactosamine/LPS-induced liver injury in ddY mouse assessed as inhibition of serum alanine transaminase level at 50 mg/kg, ip administered 1 hr before D-galactosamine/LPS challenge by Reitman-Frankel method; summary of the method: as §1
[5] = tested on: Mus musculus; assay: Hepatoprotective activity against D-galactosamine/LPS-induced liver injury in ddY mouse assessed as inhibition of serum aspartate transaminase level at 20 mg/kg, ip administered 1 hr before D-galactosamine/LPS challenge by Reitman-Frankel method
Summary of the method: (§2)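 Male ddY mice (about 25-27 g) fasted 20 h; liver injury induced by ip D-GalN (350 mg/kg) plus LPS (10 µg/kg, Salmonella enteritidis) in saline. Sample given ip 1 h before D-GalN/LPS. Blood drawn from infraorbital venous plexus 10 h after challenge; sALT and sAST measured by Reitman-Frankel kit, in Karmen units; % inhibition reported. Means ± SEM; one-way ANOVA with Dunnett's test.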

[6] = tested on: Mus musculus; assay: Hepatoprotective activity against D-galactosamine/LPS-induced liver injury in ddY mouse assessed as inhibition of serum alanine transaminase level at 20 mg/kg, ip administered 1 hr before D-galactosamine/LPS challenge by Reitman-Frankel method; summary of the method: as §2

| SMILES | inhibition in vivo at 100 mg/kg [1] | inhibition in vivo at 100 mg/kg [2] | inhibition in vivo at 50 mg/kg [3] | inhibition in vivo at 50 mg/kg [4] | inhibition in vivo at 20 mg/kg [5] | inhibition in vivo at 20 mg/kg [6] |
| --- | --- | --- | --- | --- | --- | --- |
| CC(C)=CCC[C@](C)(O[C@@H]1O[C@H](CO)[C@@H](O)[C@H](O)[C@H]1O)[C@H]1CC[C@]2(C)[C@@H]1[C@H](O)C[C@@H]1[C@@]3(C)CC[C@H](O)C(C)(C)[C@@H]3[C@@H](O[C@@H]3O[C@H](CO)[C@@H](O)[C@H](O)[C@H]3O[C@@H]3O[C@H](CO)[C@@H](O)[C@H](O)[C@H]3O)C[C@]12C | 40% | 34% |  |  |  |  |
| CC(C)=CCC[C@](C)(O[C@@H]1O[C@H](CO[C@@H]2O[C@H](CO)[C@@H](O)[C@H](O)[C@H]2O)[C@@H](O)[C@H](O)[C@H]1O)[C@H]1CC[C@]2(C)[C@@H]1[C@H](O)C[C@@H]1[C@@]3(C)CC[C@H](O[C@@H]4O[C@H](CO)[C@@H](O)[C@H](O)[C@H]4O[C@@H]4O[C@H](CO)[C@@H](O)[C@H](O)[C@H]4O)C(C)(C)[C@@H]3CC[C@]12C [GINSENOSIDE RB1] | 40% | 33% |  |  |  |  |
| CC(C)=CCC[C@](C)(O[C@@H]1O[C@H](CO[C@@H]2OC[C@@H](O)[C@H](O)[C@H]2O)[C@@H](O)[C@H](O)[C@H]1O)[C@H]1CC[C@]2(C)[C@@H]1[C@H](O)C[C@@H]1[C@@]3(C)CC[C@H](O[C@@H]4O[C@H](CO)[C@@H](O)[C@H](O)[C@H]4O[C@@H]4O[C@H](CO)[C@@H](O)[C@H](O)[C@H]4O)C(C)(C)[C@@H]3CC[C@]12C [GINSENOSIDE RB3] | 80% | 91% | 72% | 77% |  |  |
| CC(C)=CCC[C@](C)(O[C@@H]1O[C@H](CO[C@@H]2O[C@@H](CO)[C@H](O)[C@H]2O)[C@@H](O)[C@H](O)[C@H]1O)[C@H]1CC[C@]2(C)[C@@H]1[C@H](O)C[C@@H]1[C@@]3(C)CC[C@H](O[C@@H]4O[C@H](CO)[C@@H](O)[C@H](O)[C@H]4O[C@@H]4O[C@H](CO)[C@@H](O)[C@H](O)[C@H]4O)C(C)(C)[C@@H]3CC[C@]12C [GINSENOSIDE RC] | 87% | 89% | 80% | 77% |  |  |
| CC(C)=CCC[C@](C)(O[C@@H]1O[C@H](CO)[C@@H](O)[C@H](O)[C@H]1O)[C@H]1CC[C@]2(C)[C@@H]1[C@H](O)C[C@@H]1[C@@]3(C)CC[C@H](O[C@@H]4O[C@H](CO)[C@@H](O)[C@H](O)[C@H]4O[C@@H]4O[C@H](CO)[C@@H](O)[C@H](O)[C@H]4O)C(C)(C)[C@@H]3CC[C@]12C [GINSENOSIDE RD] | 93% | 97% |  |  |  |  |
| CC(C)=CCC[C@](C)(O[C@@H]1O[C@H](CO)[C@@H](O)[C@H](O)[C@H]1O)[C@H]1CC[C@]2(C)[C@@H]1[C@H](O)C[C@@H]1[C@@]3(C)CC[C@H](O)C(C)(C)[C@@H]3[C@@H](O[C@@H]3O[C@H](CO)[C@@H](O)[C@H](O)[C@H]3O[C@@H]3O[C@@H](C)[C@H](O)[C@@H](O)[C@H]3O)C[C@]12C [GINSENOSIDE RE] | 90% | 92% |  |  |  |  |
| CC(C)=CCC[C@](C)(O[C@@H]1O[C@H](CO)[C@@H](O)[C@H](O)[C@H]1O)[C@H]1CC[C@]2(C)[C@@H]1[C@H](O)C[C@@H]1[C@@]3(C)CC[C@H](O)C(C)(C)[C@@H]3[C@@H](O[C@@H]3O[C@H](CO)[C@@H](O)[C@H](O)[C@H]3O)C[C@]12C [GINSENOSIDE RG1] | 12% | 30% |  |  |  |  |
| CC(C)=CCC[C@](C)(O)[C@H]1CC[C@]2(C)[C@@H]1[C@H](O)C[C@@H]1[C@@]3(C)CC[C@H](O)C(C)(C)[C@@H]3[C@@H](O[C@@H]3O[C@H](CO)[C@@H](O)[C@H](O)[C@H]3O)C[C@]12C [GINSENOSIDE RH1] | 90% | 93% |  |  |  |  |
| CC(C)=CCC[C@](C)(O[C@@H]1O[C@H](CO[C@@H]2O[C@H](CO)[C@@H](O)[C@H](O)[C@H]2O)[C@@H](O)[C@H](O)[C@H]1O)[C@H]1CC[C@]2(C)[C@@H]1[C@H](O)C[C@@H]1[C@@]3(C)CC[C@H](O[C@@H]4O[C@H](CO)[C@@H](O)[C@H](O)[C@H]4O)C(C)(C)[C@@H]3CC[C@]12C [GYPENOSIDE XVII] | 91% | 95% |  |  |  |  |
| C[C@]12CCC(=O)C=C1CC[C@@H]1[C@@H]2[C@@H](O)C[C@@]2(C)[C@H]1CC[C@]2(O)C(=O)CO [HYDROCORTISONE] |  |  |  |  | 97% | 99% |
| CC(C)=CCC[C@](C)(O[C@@H]1O[C@H](CO)[C@@H](O)[C@H](O)[C@H]1O)[C@H]1CC[C@]2(C)[C@@H]1[C@H](O)C[C@@H]1[C@@]3(C)CC[C@H](O)C(C)(C)[C@@H]3[C@@H](O[C@@H]3O[C@H](CO)[C@@H](O)[C@H](O)[C@H]3O[C@@H]3OC[C@@H](O)[C@H](O)[C@H]3O)C[C@]12C [NOTOGINSENOSIDE R1] | 89% | 87% |  |  |  |  |
| CC(C)=CCC[C@](C)(O[C@@H]1O[C@H](CO[C@@H]2O[C@H](CO)[C@@H](O)[C@H](O)[C@H]2O)[C@@H](O)[C@H](O)[C@H]1O)[C@H]1CC[C@]2(C)[C@@H]1[C@H](O)C[C@@H]1[C@@]3(C)CC[C@H](O)C(C)(C)[C@@H]3[C@@H](O[C@@H]3O[C@H](CO)[C@@H](O)[C@H](O)[C@H]3O)C[C@]12C [notoginsenoside-R6] | 44% | 32% |  |  |  |  |
